What was measured:
Norovirus = assay: Antiviral activity against HG23 cells harboring Norovirus replicon assessed as decrease in viral RNA level measured after 48 hrs by qRT-PCR analysis; format: functional, cell-based; settings: HG23, 48 h
Procedure, shortened: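 One-day-old HG23 cells (Norwalk virus replicon-bearing) exposed to 1.0–100 μM compound for 48 h; total RNA extracted and norovirus RNA quantified by qRT-PCR, normalized to β-actin. Percent reduction versus mock-treated cells used to calculate EC50; at least two independent experiments.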

[1] = Cytotoxicity against human HG23 cells after 72 hrs by CytoTox-96 non-radioactive cytotoxicity assay; format: cell-based; settings: hg23, 72 h

With `CC(C)C[C@@H]1NC(=O)[C@@H](NC(=O)OCc2ccccc2)Cc2cn(nn2)CCCNC(=O)CC[C@@H](C=O)NC1=O` the EC50 (Norovirus) was 81.5 µM and the CC50 [1] was over 100 µM.

In the case of `CC(C)C[C@@H]1NC(=O)[C@@H](NC(=O)OCc2ccccc2)Cc2cn(nn2)CCCCCCNC(=O)CC[C@@H](C=O)NC1=O`, the EC50 (Norovirus) is reported as 42.1 µM and the CC50 [1] is reported as over 100 µM.

Work on `CC(C)C[C@@H]1NC(=O)[C@@H](NC(=O)OCc2ccccc2)Cc2cn(nn2)CCCCCNC(=O)CC[C@@H](C=O)NC1=O` yielded an EC50 (Norovirus) of 6.2 µM and a CC50 [1] of over 100 µM.

For `CC(C)C[C@@H]1NC(=O)[C@@H](NC(=O)OCc2ccccc2)Cc2cn(nn2)CCCCNC(=O)CC[C@@H](C=O)NC1=O`, the EC50 (Norovirus) was 46.3 µM and the CC50 [1] was over 100 µM.

`O=C[C@@H]1CCC(=O)NCCCCCCn2cc(nn2)C[C@H](NC(=O)OCc2ccccc2)C(=O)N[C@@H](Cc2ccccc2)C(=O)N1` showed an EC50 (Norovirus) of 29.5 µM and a CC50 [1] of over 100 µM.

`CC(C)C[C@@H]1NC(=O)[C@@H](NC(=O)OCc2ccccc2)CCCn2cc(nn2)CNC(=O)CC[C@@H](C=O)NC1=O` showed an EC50 (Norovirus) of 8.5 µM.

Work on `O=C[C@@H]1CCC(=O)NCCCn2cc(nn2)C[C@H](NC(=O)OCc2ccccc2)C(=O)N[C@@H](CC2CCCCC2)C(=O)N1` yielded an EC50 (Norovirus) of 16.1 µM and a CC50 [1] of over 100 µM.

With `O=C[C@@H]1CCC(=O)NCCCCCCn2cc(nn2)C[C@H](NC(=O)OCc2ccccc2)C(=O)N[C@@H](CC2CCCCC2)C(=O)N1` the EC50 (Norovirus) was 88.3 µM and the CC50 [1] was over 100 µM.

Compound `O=C[C@@H]1CCC(=O)NCCCCn2cc(nn2)C[C@H](NC(=O)OCc2ccccc2)C(=O)N[C@@H](CC2CCCCC2)C(=O)N1` has an EC50 (Norovirus) of 30.5 µM and a CC50 [1] of over 100 µM.

For `O=C[C@@H]1CCC(=O)NCCCCCn2cc(nn2)C[C@H](NC(=O)OCc2ccccc2)C(=O)N[C@@H](CC2CCCCC2)C(=O)N1`, the EC50 (Norovirus) was 3.8 µM and the CC50 [1] was over 100 µM.

In the case of `CC(C)C[C@@H]1NC(=O)[C@@H](NC(=O)OCc2ccccc2)Cc2cn(nn2)CCNC(=O)CC[C@@H](C=O)NC1=O`, the EC50 (Norovirus) is reported as 53.2 µM and the CC50 [1] is reported as over 100 µM.

For `O=C[C@@H]1CCC(=O)NCCn2cc(nn2)C[C@H](NC(=O)OCc2ccccc2)C(=O)N[C@@H](CC2CCCCC2)C(=O)N1`, the EC50 (Norovirus) was 25.5 µM and the CC50 [1] was over 100 µM.
